HDAC3 inhib: human HDAC3 inhibition; 320,000 tested, 0.15% active; AID 2718; inhibition, % at 8.3 µM; O15379; recombinant HDAC3, fluorogenic peptide/trypsin coupled, fluorescence; in the data active = inhibition above about 26%, passing the limit was not always enough
FAS TE block: blocks the thioesterase domain of human fatty acid synthase; AID 602261; 360,000 tested, 0.67% active; inhibition, % at 15 µM; recombinant FAS-TE, OMFH fluorogenic substrate, fluorescence endpoint;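 active = compounds whose normalised, plate-corrected inhibition of enzyme fluorescence in the single-dose primary screen is 50% or more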;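 note: 0% = DMSO with enzyme and 100% = substrate without enzyme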
ALR inh: inhibitors of human sulfhydryl oxidase ALR | 290,000 tested, 3.8% active | inhibition, % (no concentration beside the values) | P55789 | purified ALR, DTT oxidation, H2O2 HRP-luminol luminescence;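 active = mean replicate inhibition above about 79%, with every replicate also reaching it, limit read from the data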
Rtt109 Vps75: inhibitors of Candida albicans Rtt109/Vps75 histone acetyltransferase. inhibition, % at 34.9 µM. Q5AAJ8. 330,000 tested, 0.16% active. purified Rtt109/Vps75, ThioGlo CoA-SH fluorescence, 4 h. AID 540336;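 active = inhibition of at least 50% in every replicate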
UCH37 inh: human UCH37 deubiquitinating enzyme inhibition | inhibition, % (concentration not given with the values) | purified proteasome/UCH37, Ub-AMC cleavage fluorescence | 330,000 tested, 0.33% active | Q9Y5K5 | AID 588478;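 active = mean inhibition over replicate wells above about 20%, limit read from the data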;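 note: 0% = compound-free wells with enzyme and 100% = wells lacking proteasome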
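Test system – human UCH37 enzyme supplied as purified proteasome complex · Incubation – 30 min preincubation with enzyme, 25 min cleavage at room temperature · Detection – AMC fluorescence from Ub-AMC cleavage, excitation 355 nm, emission 460 nm · Benchmarks – no-proteasome wells (full inhibition) and compound-free wells (no inhibition)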
PfM18AAP inh: PfM18AAP enzyme inhibition. recombinant PfM18AAP, H-Glu-NHMec fluorogenic cleavage. 290,000 tested, 1.2% active. inhibition, % at 7.35 µM. AID 1822;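 active = inhibition above the campaign mean inhibition over all tested compounds plus 3 SD, cut at about 28% in these data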;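 note: 0% = plate median of test compound wells and 100% = 2 mM ZnCl2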
* hit, by the source's call; u = inconclusive; x = no result shown. This is a sample that favours compounds with a hit; in the whole collection about 4.6% have one here.

SMILES	HDAC3 inhib	FAS TE block	ALR inh	Rtt109 Vps75	UCH37 inh	PfM18AAP inh
Cc1sc(N)c(C(=O)c2ccccc2Cl)c1C	-8	1	99*	1	1	11
COc1cc(C(=O)NCC(=O)NN=C/C(C)=C\c2ccccc2)cc(OC)c1OC	x	x	x	x	3	x
COCCNC(=O)c1onc(CSc2ccc(Cl)cc2)c1C(=O)O	0	-7	-6	8	2	-6
COc1ccc2[nH]c(C(=O)O)c(NS(=O)(=O)c3ccc(F)cc3)c2c1	1	-6	90*	-12	-2	-9
CCOC(=O)/C(=N\Nc1ccccc1Cl)N1CCN(C)CC1	8	-7	98*	1	x	2
COC1=C(Nc2ccc(OC)cc2)C(=O)c2ccccc2C1=O	2	0	26	-4	6	10
CCOc1ccc2nc(SCC(=O)Nc3cccc(S(=O)(=O)NC4=NCCCCC4)c3)[nH]c2c1	-5	0	92*	-4	3	4
COc1cccc(CNc2ccc(N3CCCCC3)cc2)c1OC	12	7	96*	-6	1	8
Cc1cc(C(=O)Nc2nc3c(s2)CCCC3)no1	0	-5	96*	0	5	-4
CCOC(=O)C1(C)NC(c2ccc(O)cc2)C2C(=O)N(c3ccccc3)C(=O)C21 (centres undefined)	-1	-6	-5	0	0	-5
CC(=NNC(=O)C1CC1)c1ccc(C(C)(C)C)cc1	x	x	x	x	1	x
CCOc1ccc(C(=O)CC(Sc2ccc(C)cc2)C(=O)O)cc1 (centres undefined)	-7	-1	95*	16	4	-30
Cc1sc2ncnc(N(C)C3CCCCC3)c2c1C	2	13	22	0	1	-1
CCC(=O)Nc1ccc(NC(=O)c2ccc3c(c2)OCO3)cc1	0	0	1	5	-3	-6
COc1ccc(C(=O)NC(=S)NNC(=O)c2ccc(C)cc2)cc1	1	3	0	4	0	x
CC12CN3CCN(CC(C3)C1=NN=Cc1cccc([N+](=O)[O-])c1)C2	x	x	x	x	2	x
N#CC1=C(N2CCOCC2)/C(=C\c2ccccc2)CC1	5	11	93*	-2	-17	1
CCOC(=O)c1[nH]c2ccc(OC)cc2c1NS(=O)(=O)c1ccc(Cl)s1	4	16	66	2	3	2
COc1cc(C=O)ccc1OCCCOc1ccccc1[N+](=O)[O-]	9	15	x	0	3	-10
NC(=O)C1CCN(c2nc(-c3ccc(F)cc3)cs2)CC1	-3	-4	2	0	0	x
CCN(Cc1ccccc1)c1ccc(C=NNC(=S)NC(C)C)cc1	x	x	x	x	-52	x
CCOC(=O)c1ccccc1OCc1cc(C=NNC(=O)c2cccnc2)ccc1OC	x	x	x	x	-2	x
c1cc(CNc2ccc3c(c2)OCO3)ccn1	-10	-11	87*	-7	-9	6
CCOC(=O)c1c(N=CC2=C(O)CC(C)(C)CC2=O)sc2c1CCCC2	x	x	x	x	-2	x
Cc1oc(-c2ccccc2F)nc1CS(=O)CC(=O)NCc1ccc2c(c1)OCO2 (centres undefined)	-6	-7	99*	-4	5	1
SMILES	HDAC3 inhib	FAS TE block	ALR inh	Rtt109 Vps75	UCH37 inh	PfM18AAP inh
Cc1ccc(Nc2nnc(SCC(=O)Nc3cccnc3Cl)s2)cc1C	0	5	3	x	2	29*
Cc1ccc(N2C(=O)C3Sc4[nH]c(=O)sc4C(c4ccccc4)C3C2=O)cc1 (centres undefined)	3	-6	29	u	-4	24
Cc1cc(C)c(S(=O)(=O)N=C2C=C(Sc3ncn[nH]3)C(=O)c3ccccc32)cc1C	x	x	x	x	31*	x
CCOC(=O)C1CCCN(S(=O)(=O)c2ccc3c(c2)CC(C)N3C(=O)C2CC2)C1 (centres undefined)	1	8	-11	3	1	-9
CCN(CC)c1ccc2cc(C=O)c(=O)oc2c1	5	-57	16	-14	-16	-12
FC(F)(F)c1ccnc(NCc2ccc(Cl)cc2)n1	2	17	23	x	1	-6
COc1ccc(/C=N\NC(=O)CCN2CCN(c3ccccc3)CC2)cc1OC	4	-7	98*	1	x	3
COc1ccccc1/C=N/Nc1cc(C)nc2ccc(C)cc12	-1	10	99*	1	x	-3
CCOc1ccc(OC(=O)c2cccnc2)cc1	10	-2	10	-3	5	-11
COc1cc(C=NN2CCN(c3ccccc3)CC2)cc(OC)c1OC(C)=O	x	x	x	x	1	x
Oc1ccc(NC(=S)Nc2ccc(F)cc2)cc1	0	-4	98*	-1	5	3
C=CCc1cccc(CNc2ccc(Br)cc2)c1O	4	23	98*	1	6	-10
COc1ccc(C=Nc2cccnc2N)cc1	-10	-6	1	-3	-3	31*
S=C(NCCc1ccccn1)Nc1ccccc1Cl	-6	-10	94*	31	2	-4
CC1=C(C#N)C(=O)N(C2CCS(=O)(=O)C2)C(=O)/C1=C\c1ccc(C)o1 (centres undefined)	1	x	-10	x	x	30*
CCCCCCCC[n+]1cccc(C(=O)N(CC)CC)c1	-1	-5	-5	x	1	0
CCOC(=O)[C@H]1[C@H]2COc3cc(OC)ccc3[C@@H]2N2C(=O)c3cc(OC)ccc3NC(=O)[C@@]12C	-8	-2	-4	0	3	x
COc1ccc(Br)cc1-c1nc(CCl)cs1	3	32	95*	6	2	-7
O=C(Nc1c(F)cc(F)cc1Br)c1cc(-c2ccc(O)cc2)on1	5	3	99*	4	5	10
CN(CCCN1c2ccccc2CCc2ccccc21)CC(=O)c1ccc(Cl)cc1	1	x	98*	x	4	x
Cc1ccsc1C(=O)NNC(=O)CCN1CCN(c2ccccc2)CC1	-6	-10	94*	u	2	x
Cc1ccc(S(=O)(=O)NN=Cc2ccc(C(=O)O)cc2)cc1	x	x	x	x	2	x
CC(=O)ON=C(c1nonc1N)N1CCN(c2ccc([N+](=O)[O-])cc2Cl)CC1	x	x	x	x	6	x
CCOC(=O)c1c(NC(=O)C2C3C=CC(C3)C2C(=O)O)sc2c1CCC(C)C2 (centres undefined)	-7	-6	95*	-2	-4	5
CCc1c(C)sc(NC(=O)c2ccco2)c1C(=O)N1CCCCC1	2	-3	81*	7	6	5
CN(C)/C=N/c1nc(-c2ccc3ccccc3c2)cs1	9	14	-2	-1	x	-7
Cc1ccccc1NS(=O)(=O)c1cc2c(cc1C)N(C)CCO2	x	2	98*	0	3	7
CC1=NNC(=O)C1CCC(=O)NN=C/C=C/c1ccccc1 (centres undefined)	x	x	x	x	3	x
CCc1c(C)sc(NC(=O)c2cc(C3CC3)on2)c1C#N	10	20	94*	3	-2	x
